High-throughput results as filed in PubChem.
V1R ag counter: V1a receptor agonism, counter-screen for OXTR agonists. CHO-V1R cells, Fluo-8 calcium fluorescence, agonist mode; 0% DMSO, 100% 3 nM vasopressin. activation, % at 3 µM. P37288. hit rate 0.25% among 320,000;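 active = activation above the mean activation of all tested compounds plus 3 SD, per screening run, cut at about 20% in these data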;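 also: signal is peak over basal fluorescence ratio across a 100 second FLIPR read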
Target sequence (P37288 whole entry, looked up): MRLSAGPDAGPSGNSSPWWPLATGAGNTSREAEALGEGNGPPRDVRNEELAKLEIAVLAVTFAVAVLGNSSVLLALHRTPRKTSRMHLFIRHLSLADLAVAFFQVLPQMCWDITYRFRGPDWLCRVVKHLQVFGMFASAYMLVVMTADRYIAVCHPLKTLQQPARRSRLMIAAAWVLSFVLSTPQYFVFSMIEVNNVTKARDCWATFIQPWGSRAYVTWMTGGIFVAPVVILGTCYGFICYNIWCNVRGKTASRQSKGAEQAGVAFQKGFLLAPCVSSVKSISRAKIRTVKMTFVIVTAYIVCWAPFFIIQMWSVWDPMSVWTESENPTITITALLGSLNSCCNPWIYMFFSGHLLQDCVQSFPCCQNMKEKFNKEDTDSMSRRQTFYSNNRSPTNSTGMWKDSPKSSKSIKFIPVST
OXTR ag: activates the human oxytocin receptor; P30559; CHO-OTR cells, Fluo-8 calcium fluorescence; normalized: DMSO 0%, oxytocin 100%; activation, % at 3 µM; hit rate 0.32% among 320,000;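 active = activation above the mean of all tested compounds plus 3 SD, cutoff set per screening run, cut at about 20% in these data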;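 also: peak over basal fluorescence ratio from a 100 s FLIPR kinetic read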
TAAR1 agonist: agonists of human TAAR1. hit rate 0.99% among 360,000. activation, % at 3 µM. CHO RD-HGA16 TAAR1, Fluo-8 calcium fluorescence; vehicle wells 0%, saturating PEA agonist 100%;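 active = activation above the mean activation of all test compounds in the run plus 3 SD, cut at about 38% in these data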
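Assay system – CHO-derived RD-HGA16 cells with stable Gα16 and human TAAR1 · Compound dosing – one-point dosing at 3 µM (nominal) · Incubation – 17-24 h seeding, 75 min 37 °C dye, 30 min RT · Measured by – kinetic Fluo-8 calcium fluorescence · Control set – DMSO vehicle as 0%, PEA at EC100 as 100% · Repeats – single well for each compound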
TAAR1 antagonist: human TAAR1 antagonism; Q96RJ0; CHO RD-HGA16 TAAR1, Fluo-8 calcium fluorescence, antagonist; inhibition, % at 3 µM; hit rate 1.5% among 360,000; AID 624466;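 active = inhibition above a per-plate cutoff, the mean inhibition of test compounds on that plate plus 3 SD, cut at about 49% in these data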;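 also: 0% = DMSO plus EC80 beta-PEA response and 100% = DMSO alone without agonist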
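Material: CHO RD-HGA16 cells bearing hTAAR1; compound dosing: one-point dosing, 3 µM nominal final; schedule: dye loading 75 min at 37 °C, then 30 min room temperature; measured by: calcium fluorescence with Fluo-8; control set: vehicle and agonist controls; replication: n of 1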
OXTR potentiator: potentiates the human oxytocin receptor response; hit rate 0.061% among 320,000; activation, % at 3 µM; P30559; CHO-OTR cells, Fluo-8 calcium fluorescence, potentiator mode; 0% = oxytocin EC15, 100% = EC100;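 active = activation above that plate's cutoff, the mean activation of tested compounds plus 3 SD, cut at about 6.6% in these data, passing the limit was not always enough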;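 also: 100% uses oxytocin at 75 nM as the full agonist control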
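assay system = CHO-OTR cells, human receptor | schedule = compound 6 min at room temperature before oxytocin, 100 s read | detection = Fluo-8 intracellular calcium fluorescence, ex 470-495, em 515-575 nm | evaluation = normalized max/min fluorescence ratio, % activation | control set = EC15 oxytocin alone as 0%, 75 nM oxytocin (EC100) as 100%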
* = called active by the depositor; . = no result shown; ! = a repeat was not active. In the library only some 2.3% were active in any assay of this set; here they are far more common.

SMILES	V1R ag counter	OXTR ag	TAAR1 agonist	TAAR1 antagonist	OXTR potentiator
COc1ccc(S(=O)(=O)Nc2cc(Sc3ncn[nH]3)c(O)c3ccccc23)cc1	.	.	43*	19	.
COc1ccc(-c2ccc3c(c2)S(=O)(=O)c2cccc(C(=O)N4CCN(c5ccccn5)CC4)c2C3=O)cc1OC	.	.	7	36	.
O=C(OCn1ncc(Cl)c(Cl)c1=O)c1ccccc1Cl	-2	-2	18	12	17*
CC(C)=CCc1c(O)ccc(C(=O)Cc2ccccc2)c1O	2	2	40*	26	-18
COc1cc2nc(CN(C)Cc3nc4ccccc4c(=O)[nH]3)[nH]c(=O)c2cc1OC	0	1	7	-17	3
C/C(=N\NC(=O)c1ccc(N/N=C(\C)c2ccc(O)cc2)cc1)c1ccc(O)cc1	-1	0	4	56*	-3
Cc1ccc(-c2c(C(=O)N/N=C/c3ccc(C)o3)nnn2-c2nonc2N)cc1	5	3	43*	5	-10
CC(=O)Nc1ccc(-n2cnnn2)cc1	0	0	5	8	-4
COc1ccccc1N(C(=O)CCl)c1cn(C(C)=O)c2ccccc12	0	-1	1	-3	-1
COc1cc(NC(=O)c2ccnc(N)c2)cc(C(=O)Nc2cccc(C(F)(F)F)c2)c1	0	0	11	30	-5
CCOC(=O)c1cn(Cc2ccccc2)c2cc(C)nn2c1=O	0	0	3	-8	-9
COc1ccc2c(c1)[nH]c1c(=O)n(Cc3ccco3)cnc12	11	10	47*	36	-14
Cc1ccc(NC(=O)c2cc(-c3cccc(O)c3)on2)cc1C	1	0	4	52*	-4
Cc1[nH]nc(SCC(=O)NCc2ccccc2)c1[N+](=O)[O-]	0	-3	-3	1	-7
COc1cc(/C=N/NC(=O)c2cccc(NC(=O)c3ccccc3Cl)c2)ccc1O	0	1	15	53*	-18
O=C(Nc1ccon1)c1ccc(OC2CCCC2)cc1	3	-1	6	5	-4
COCc1ccc(CN2CCC(C(=O)Nc3cccc(-c4cccc(Cl)c4)c3)CC2)o1	28*	23*	18	21	-16
CC1(C)Cc2ccccc2C(/C(C#N)=N/O)=N1	0	0	4	-3	-9
COc1ccc(CNn2c(-c3cccs3)nc3ccccc3c2=O)cc1OC	3	-2	13	51*	-15
Cc1ccc(C(=O)OCC(=O)N(CCc2ccccc2)Cc2ccccc2)cc1S(=O)(=O)N1CCOCC1	2	-1	4	50*	-8
Cc1ccc(NC(=O)COC(=O)C2CC3C=CC2C3)cc1S(=O)(=O)N1CCCCC1 (stereo not drawn)	6	10	9	36	-13
CC(NC(=O)c1ccco1)c1nc(-c2ccc(Cl)cc2)no1 (stereo not drawn)	9	5	-1	6	-12
COc1ccccc1N1CCN(C(=O)c2ccc(COc3cccc4c3OC(C)(C)C4)cc2)CC1	0	-1	0	56*	-1
O=C(NCc1ccccc1Br)c1cccc2c1C(=O)c1ccc(N3CCC(Cc4ccccc4)CC3)cc1S2(=O)=O	3	5	.	.	-4
O=C(O)[C@@H]1CSC2c3ccccc3C(=O)N21 (stereo partly drawn)	1	0	2	8	6
SMILES	V1R ag counter	OXTR ag	TAAR1 agonist	TAAR1 antagonist	OXTR potentiator
CC(C)NC(=O)Nc1ccc2c(c1)C(=O)N([C@@H](C)CO)C[C@@H](C)[C@H](CN(C)Cc1ccccc1)OCCCC[C@H](C)O2	.	.	-1	-16	.
CCOC(=O)C1(Cc2cccc(OC)c2)CCN(Cc2cccn2-c2ccccn2)CC1	2	1	2	18	-5
CC(O)CN(CC(C)O)c1ccc2c(c1)Cc1cc([N+](=O)[O-])ccc1-2 (stereo not drawn)	.	.	93*	79*	.
CC1(C)CCC(=O)N2CC[C@H]3C[C@H](OC(=O)Nc4ccc5c(c4)OCO5)C[C@@H]1[C@H]32	-1	-1	6	0	-5
O=C(NCC(=O)N(CC1CCCO1)C(C(=O)NC1CCCCC1)c1cccnc1)c1cccs1 (stereo not drawn)	3	0	2	5	-3
COCCNC(=S)N(C)[C@H]1C[C@H]2c3[nH]c4ccccc4c3CCN2C(=O)[C@H]1[C@H](C)O	.	.	2	-20	.
O=C(Oc1cccc(Nc2ncnc3ccccc23)c1)c1cccnc1	9	9	11	31	-28
O=C(c1cnc(N2CCN(c3ccccn3)CC2)c2ccccc12)N1CCN(c2cccc(Cl)c2)CC1	4	2	11	60*	-8
CC1(C)Cc2cccc(OCC(=O)N3CCN(c4ccccc4F)CC3)c2O1	-1	-2	1	22	-2
N#C/C(=C/c1ccc(N2CCOCC2)o1)c1nc2ccccc2[nH]1	21*	40*	49*	28	-12
CCC(C)[C@H]1CNC(=S)N1CCc1cc(C(F)(F)F)cc(C(F)(F)F)c1 (stereo partly drawn)	0	-2	1	4	-11
CC1(C)SC(=S)N(/N=C/c2ccccc2)C1N(O)C(=O)Nc1ccc([N+](=O)[O-])cc1 (stereo not drawn)	8	12	44*	-6	-23
COc1cc(/C=C(/C#N)c2ccccc2)ccc1Oc1ccc([N+](=O)[O-])cn1	1	2	7	19	-3
CNC(=O)C1Cc2c(-c3ccc4c(c3)OCO4)ccnc2O1 (stereo not drawn)	.	.	0	-23	.
Cc1ccc(S(C)(=O)=O)cc1C(=O)OCC(=O)N(Cc1ccccc1)Cc1ccccc1	2	-1	17	54*	-6
CCCC[C@@H]1CNCCN1CCc1cc(C(F)(F)F)cc(C(F)(F)F)c1	2	5	24	-18	-4
CC(C)(C)c1cc(O)c(C(C)(C)C)cc1O	48*	71*	.	.	-26
NNC(=O)C(=O)Nc1ccc(O)cc1	0	0	2	2	1
COc1cc(NC(=O)c2cc(C)on2)cc(C(=O)Nc2cccc(C(F)(F)F)c2)c1	0	2	6	54*!	-12
CC(=O)Nc1ccc(CNc2nc(NCc3cccs3)nc3ccsc23)cc1	.	.	36	49*	.
O=c1[nH]c2ccc(NC(=S)NCCc3ccccc3)cc2[nH]1	0	0	41*	29	-4
